Target: T1, Endothelin-1 receptor (Sus scrofa, UniProt Q29010)
T1 sequence (Q29010 whole entry): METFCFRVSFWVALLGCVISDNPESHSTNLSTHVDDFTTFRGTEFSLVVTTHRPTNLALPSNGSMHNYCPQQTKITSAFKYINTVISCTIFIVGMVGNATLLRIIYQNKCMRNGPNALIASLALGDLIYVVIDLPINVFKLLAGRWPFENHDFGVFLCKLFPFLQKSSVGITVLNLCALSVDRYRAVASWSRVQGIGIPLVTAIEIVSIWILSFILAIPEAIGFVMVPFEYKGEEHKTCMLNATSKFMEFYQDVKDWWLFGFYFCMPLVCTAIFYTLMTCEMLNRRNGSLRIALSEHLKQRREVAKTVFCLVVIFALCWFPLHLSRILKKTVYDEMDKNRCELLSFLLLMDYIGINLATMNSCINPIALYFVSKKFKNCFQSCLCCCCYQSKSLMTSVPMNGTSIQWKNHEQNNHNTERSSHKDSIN
Assay: In vitro inhibition of [125I]ET1 binding to Endothelin A receptor in porcine aortic membrane from endothelial cells
Type: cell membranes
Settings: in the assay text read “with endothelium removed” for “from endothelial cells”
Summary of the method: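 Endothelium-free porcine aorta homogenized in 10 mM MOPS (pH 7.4) with 20% sucrose. Membranes spun 1000g 15 min, then supernatant 90000g 45 min, and resuspended in 5 mM HEPES-Tris. Incubated with 20 pM final 125I-ET-1 and graded compound concentrations in 50 mM Tris-HCl pH 7.4, 0.1% BSA, protease inhibitors, EDTA, 2 h at 25 °C. Filtered, washed, gamma-counted.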

Row | IC50 [nM] | SMILES
1 | 1 | Cc1ccc(-c2c(NS(=O)(=O)c3ccc4ccccc4c3)ncnc2OCCOc2ncc(Br)cn2)cc1
2 | 0.16 | CSc1cnc(OCCOc2ncnc(NS(=O)(=O)c3ccc(C(C)(C)C)cc3)c2-c2ccc(C)s2)nc1
3 | 0.0039 | COc1ccccc1Oc1c(NS(=O)(=O)c2ccc(C(C)(C)C)cc2)ncnc1OCCOc1ncc(Br)cn1
4 | 0.64 | COc1ccc(S(=O)(=O)Nc2ncnc(OCCOc3ncc(Br)cn3)c2-c2ccc(C)cc2)cc1OC
5 | 2.9 | CSc1cnc(OCCOc2ncnc(NS(=O)(=O)c3ccc(C(C)(C)C)cc3)c2-c2ccco2)nc1
6 | 0.0017 | COc1cnc(OCCOc2ncnc(NS(=O)(=O)c3ccc(C(C)(C)C)cc3)c2-c2ccc(C)cc2)nc1
7 | 1.9 | COc1cccc(Oc2c(NS(=O)(=O)c3ccc(C(C)(C)C)cc3)ncnc2OCCOc2ncccn2)c1
8 | 0.015 | COc1cnc(OCCOc2ncnc(NS(=O)(=O)c3ccc(C(C)(C)C)cc3)c2Oc2cccc(OC)c2)nc1
9 | 0.051 | COc1cccc(Oc2c(NS(=O)(=O)c3ccc(C(C)(C)C)cc3)ncnc2OCCOc2ncc(Br)cn2)c1
10 | 0.0017 | CSc1cnc(OCCOc2ncnc(NS(=O)(=O)c3ccc(C(C)(C)C)cc3)c2-c2ccc(C(F)(F)F)cc2)nc1
11 | 0.86 | COc1cccc(Oc2c(NS(=O)(=O)c3ccc(C(C)(C)C)cc3)ncnc2OCCOc2ncc(C)cn2)c1
12 | 0.059 | COc1cccc(Oc2c(NS(=O)(=O)c3ccc(C(C)(C)C)cc3)ncnc2OCCOc2ncc(Cl)cn2)c1
13 | 92 | COCCOc1ncnc(NS(=O)(=O)c2ccc(C(C)(C)C)cc2)c1Oc1cccc(OC)c1
14 | > 100 | COc1cccc(Oc2c(NS(=O)(=O)c3ccc(C(C)(C)C)cc3)ncnc2OCCNc2ncccn2)c1
15 | 0.018 | COc1ccccc1Sc1c(NS(=O)(=O)c2ccc(C(C)(C)C)cc2)ncnc1OCCOc1ncc(Br)cn1
16 | 3.4 | Cc1ccc(-c2c(NS(=O)(=O)c3ccc(-c4ccccn4)s3)ncnc2OCCOc2ncc(Br)cn2)cc1
17 | < 0.001 | Cc1ccc(-c2c(NS(=O)(=O)c3ccc(C(C)(C)C)cc3)ncnc2OCCOc2ncc(-c3ccco3)cn2)cc1

Row | IC50 [nM] | SMILES
18 | > 100 | COc1cccc(Oc2c(NS(=O)(=O)c3ccc(C(C)(C)C)cc3)ncnc2OCCOc2nccc(OC)n2)c1
19 | 0.0085 | COc1ccc(-c2c(NS(=O)(=O)c3ccc(C(C)(C)C)cc3)ncnc2OCCOc2ncc(SC)cn2)cc1OC
20 | < 0.001 | Cc1ccc(-c2c(NS(=O)(=O)c3ccc(C(C)(C)C)cc3)ncnc2OCCOc2ncc(Cl)cn2)cc1
21 | < 0.001 | CCC(C)(C)c1ccc(S(=O)(=O)Nc2ncnc(OCCOc3ncc(Br)cn3)c2-c2ccc(C)cc2)cc1
22 | 1.2 | COc1cccc(Oc2c(NS(=O)(=O)c3ccc(C(C)(C)C)cc3)ncnc2OCCOc2ccncn2)c1
23 | > 100 | Cc1ccc(-c2c(NS(=O)(=O)c3ccc(C(C)(C)C)cc3)ncnc2OCCO)cc1
24 | 24.5 | COc1cccc(Oc2c(NS(=O)(=O)c3ccc(C(C)(C)C)cc3)ncnc2OCCOc2cnccn2)c1
25 | < 0.001 | COc1ccc(-c2c(NS(=O)(=O)c3ccc(C(C)(C)C)cc3)ncnc2OCCOc2ncc(SC)cn2)cc1
26 | 0.0011 | CSc1cnc(OCCOc2ncnc(NS(=O)(=O)c3ccc(C(C)(C)C)cc3)c2-c2ccc3c(c2)OCO3)nc1
27 | 25.8 | COc1cccc(Oc2c(NS(=O)(=O)c3ccc(C(C)(C)C)cc3)ncnc2SCCOc2ncccn2)c1
28 | < 0.001 | Cc1ccc(-c2c(NS(=O)(=O)c3ccc(C(C)(C)C)cc3)ncnc2OCCOc2ncc(-c3ccsc3)cn2)cc1
29 | 2.8 | Cc1ccc(-c2c(NS(=O)(=O)c3ccc(Br)cc3)ncnc2OCCOc2ncc(Br)cn2)cc1
30 | < 0.001 | CSc1cnc(OCCOc2ncnc(NS(=O)(=O)c3ccc(C(C)(C)C)cc3)c2-c2ccc(Cl)cc2)nc1
31 | 93.5 | COc1cccc(Oc2c(NS(=O)(=O)c3ccc(C(C)(C)C)cc3)ncnc2OCCCOc2ncc(C)cn2)c1
32 | 0.89 | CSc1cnc(OCCOc2ncnc(NS(=O)(=O)c3ccc(C(C)(C)C)cc3)c2-c2cccs2)nc1
33 | 6.2 | COc1cccc(Oc2c(NCCOc3ncccn3)ncnc2NS(=O)(=O)c2ccc(C(C)(C)C)cc2)c1

Reference: ChEMBL document CHEMBL1134624, “Potent and selective ET-A antagonists. 1. Syntheses and structure-activity relationships of N-(6-(2-(aryloxy)ethoxy)-4-pyrimidinyl)sulfonamide derivatives” (J Med Chem, 2001)
